In ChEMBL document CHEMBL1156821, “Transforming rhinacanthin analogues from potent anticancer agents into potent antimalarial agents” (J Med Chem, 2010):
Calls of active or inactive are those of the source. The rule behind the calls is not given here.

What was measured:
Plasmodium falciparum [1] = experiment: Antimalarial activity against multidrug-resistant Plasmodium falciparum K1 infected in erythrocytes after 48 hrs by [3H]hypoxanthine incorporation assay; format: functional, organism-based
Method in brief: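 P. falciparum K1 (multidrug-resistant) was grown in RPMI 1640 with 20 mM HEPES, 32 mM NaHCO3, 10% […] human serum and 3% erythrocytes, at 37 C under 3% CO2. Early-ring cultures (1.5% erythrocytes, 1% parasitemia) were exposed to compound for 24 h at 0.1% final DMSO. [3H]hypoxanthine (0.5 μCi) was then added for a further 24 h, and incorporation was counted by scintillation. IC50 is the 50% growth reduction; values are the mean of six replicates; dihydroartemisinin was the reference.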

Vero = experiment: Cytotoxicity against African green monkey Vero cells by MTT assay; format: cell-based; conditions: Chlorocebus sabaeus
[2] = Inhibition of Cytochrome b-c1 complex in yeast mitochondrial membrane assessed as decyclobiquinol-linked cytochrome c reduction by spectrophotometry; format: cell membranes, Saccharomyces cerevisiae
Method in brief: (§1)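 Steady-state decylubiquinol/cytochrome c reductase in yeast mitochondrial membranes (YPD-grown at 28 C) or male Wistar rat (125-170 g) liver microsomes. bc1 set to 5 nM; 50 mM K-phosphate pH 7.5, 2 mM EDTA, 10 mM KCN, 30 μM equine cytochrome c. Start: 50 μM decylubiquinol. ε550-542nm read at 21 C; no preincubation, DMSO ≤0.3%. IC50 from four-parameter sigmoidal fit, three separate assays.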

Saccharomyces cerevisiae [3] = experiment: Inhibition of electron transfer from Q(o) site to iron cluster of Saccharomyces cerevisiae CK Cytochrome b-c1 complex assessed as DQH-induced reduction of cyt bc1 complex by redoxdifference spectra
Method in brief: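 Purified yeast bc1 at 2 μM in 50 mM K-phosphate with 0.05% UM; inhibitors added at final 5 μM (test) or 40 μM (stigmatellin, antimycin A). Redox difference spectra recorded as decylubiquinol-reduced bc1-inhibitor complex minus protein-inhibitor complex.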

Plasmodium falciparum [4] = experiment: Inhibition of Cytochrome b-c1 complex in Plasmodium falciparum 3D7 cell free extracts assessed as decyclobiquinol-linked cytochrome c reduction by spectrophotometry
Method in brief: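 Cell-free extract of P. falciparum 3D7 was made by 20 s sonication on ice and adjusted to 0.1 mg protein/mL by Bradford assay. Steady-state decylubiquinol/cytochrome c reductase activity was read at ε550-542nm at 21 C in 50 mM potassium phosphate pH 7.5 with 2 mM EDTA, 10 mM KCN and 30 μM equine cytochrome c. Reactions were started with 50 μM decylubiquinol, compound added without preincubation, DMSO ≤0.3%. IC50 came from four-parameter sigmoidal fits of three separate assays.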

[5] = Inhibition of wild type Saccharomyces cerevisiae CK Cytochrome b-c1 complex by spectrophotometry
Method in brief: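 Purified bc1 from wild-type yeast strain CKWT grown in YPGal was diluted to 8 nM. Inhibitor was added before starting with 50 μM decylubiquinol; 550 nm read at room temperature. IC50 taken from a concentration series.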

[6] = Therapeutic index, ratio of IC50 for African green monkey (Cercopithecus aethiops) Vero cells to IC50 for multidrug-resistant Plasmodium falciparum K1; format: cell-based; conditions: read-out: Ratio IC50
[7] = Inhibition of Cytochrome b-c1 complex in Wistar rat liver microsomes assessed as decyclobiquinol-linked cytochrome c reduction by spectrophotometry; set-up: species or system Microsome; method in brief: as §1
Saccharomyces cerevisiae [8] = experiment: Inhibition of Saccharomyces cerevisiae CK Cytochrome b-c1 complex assessed as DQH-induced reduction of cyt bc1 complex by redoxdifference spectra
[9] = Plasmodium falciparum, K1, read-out: IC50

Compound	IC50 (Plasmodium falciparum [1]; [9]) [nM]	IC50 (Vero) [nM]	also measured
CCCC(=O)OCC(C)(C)CC1=C(O)C(=O)c2ccccc2C1=O	910	73200	–
CC(C)CC(=O)OCC(C)(C)CC1=C(O)C(=O)c2ccccc2C1=O	410	550	–
CCC(C)CC(=O)OCC(C)(C)CC1=C(O)C(=O)c2ccccc2C1=O (centres undefined)	190	2300	–
CCCCCCCC(=O)OCCCC1=C(O)C(=O)c2ccccc2C1=O	5150	–	–
CC(=O)OCC(C)(C)CC1=C(O)C(=O)c2ccccc2C1=O	10900	139000	–
CCCCCCCCCCCCCCCC(=O)OCC(C)(C)CC1=C(O)C(=O)c2ccccc2C1=O	30	4410	–
CCC(C)C(=O)OCC(C)(C)CC1=C(O)C(=O)c2ccccc2C1=O (centres undefined)	220	870	–
CC(=O)OCCCC1=C(O)C(=O)c2ccccc2C1=O	–	–	IC50 (Plasmodium falciparum [1]): Not Active
CCCCCCCCCCCCCCCCCC(=O)OCC(C)(C)CC1=C(O)C(=O)c2ccccc2C1=O	133	15500	–
CCC(CC)C(=O)OCC(C)(C)CC1=C(O)C(=O)c2ccccc2C1=O	16600	104000	–
CCCC(=O)OCCCC1=C(O)C(=O)c2ccccc2C1=O	–	–	IC50 (Plasmodium falciparum [1]): Not Active
CCCCCCCCCCCCCC(=O)OCC(C)(C)CC1=C(O)C(=O)c2ccccc2C1=O	32	58400	IC50 [2]: 79.6 nM; Activity (Saccharomyces cerevisiae [3]): Active; IC50 (Plasmodium falciparum [4]): 8 nM; IC50 [5]: 770 nM; selectivity ratio [6]: 1830; IC50 [7]: 2500 nM
CCCCCC[C@H]1C(=O)O[C@H](C)[C@H](NC(=O)c2cccc(NC=O)c2O)C(=O)O[C@@H](C)[C@@H]1OC(=O)CC(C)C	–	–	Activity (Saccharomyces cerevisiae [8]): Active
CCCCCCC(=O)OCC(C)(C)CC1=C(O)C(=O)c2ccccc2C1=O	810	99300	–
CCCCCCCC(=O)OCC1(CC2=C(O)C(=O)c3ccccc3C2=O)CCCCC1	2630	–	–
CCCCCCCCCCCC(=O)OCC(C)(C)CC1=C(O)C(=O)c2ccccc2C1=O	900	249000	–
CC(C)C(=O)OCC(C)(C)CC1=C(O)C(=O)c2ccccc2C1=O	910	123000	–
CCCCC(=O)OCC(C)(C)CC1=C(O)C(=O)c2ccccc2C1=O	580	7840	–
CCC(=O)OCC(C)(C)CC1=C(O)C(=O)c2ccccc2C1=O	4100	60100	–
CCCC(C)C(=O)OCC(C)(C)CC1=C(O)C(=O)c2ccccc2C1=O (centres undefined)	120	120	–
C/C=C(C)/C=C/C=C/[C@H](OC)[C@@H](C)[C@@H](OC)[C@@H](C)CCc1oc2c(O)c(OC)cc(OC)c2c(=O)c1C [STIGMATELLIN]	–	–	Activity (Saccharomyces cerevisiae [3]): Active; IC50 [5]: 9.1 nM
CCCCCC(=O)OCC(C)(C)CC1=C(O)C(=O)c2ccccc2C1=O	1120	169000	–
CCCCCCCCC(=O)OCC(C)(C)CC1=C(O)C(=O)c2ccccc2C1=O	500	150000	–
CCCCCCCCCCC(=O)OCC(C)(C)CC1=C(O)C(=O)c2ccccc2C1=O	700	> 233000	–
CCCCCCCC(=O)OCC(C)(C)CC1=C(O)C(=O)c2ccccc2C1=O	130	> 259000	IC50 [2]: 16 nM; Activity (Saccharomyces cerevisiae [3]): Active; IC50 (Plasmodium falciparum [4]): 5.4 nM; IC50 [5]: 840 nM; selectivity ratio [6]: > 1990; IC50 [7]: 3000 nM
C[C@H]1[C@@H](O)O[C@@H]2O[C@@]3(C)CC[C@H]4[C@H](C)CC[C@@H]1[C@@]24OO3 [ARTENIMOL]	3.5	–	–
CC[C@H](C)C(=O)OCC(C)(C)CC1=C(O)C(=O)c2ccccc2C1=O	110	570	–
CCCCCCC(C)C(=O)OCC(C)(C)CC1=C(O)C(=O)c2ccccc2C1=O (centres undefined)	110	450	–
CCCCCCCCCC(=O)OCC(C)(C)CC1=C(O)C(=O)c2ccccc2C1=O	720	203000	–
